Source: PMC4339548 (Clinica chimica acta; international journal of clinical …, 2015)
Where two headings read alike, the source gives them in different places.

Experiments:
[1] = Urinary excretion of oral sugar probes; format: in vivo, human; details: for Percent urinary excretion of oral sugar probe: healthy subjects, oral cocktail, mean ± SD/SE; for Lactulose/Mannitol Ratio / Percent urinary excretion of oral sugar probe corrected for CrCl / Sucralose/Lactulose Ratio: mean ± SE; for % Total (of 24 h urinary excretion) corrected for CrCl / % Total (cum) corrected for CrCl: normalized for CrCl; for % Total (of 24 h urinary excretion) / % Total (cumulative): not normalized; for Percent urinary excretion of oral sugar probe corrected for CrCl: percent excretion divided by creatinine clearance; for % Total (cum) corrected for CrCl / % Total (cumulative): cumulative first 12 h; for Range of tertile means of 24 h percent excretion of oral dose: data divided into 3 tertile groups, lowest to highest excretion
[2] = format: in vivo, human; details: 24 h
How it was run: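 Age- and BMI-matched controls and patients fasted overnight and emptied their bladders. At 6 AM they took 2 g mannitol, 7.5 g lactulose and 40 g sucrose in 8 oz water, plus 1 g sucralose in 2 capsules. Fasting continued 2 h, with no "diet" foods or drinks from 48 h before through the test. Urine was pooled over 24 h and sugars were measured as alditol acetates by GC (DB-225MS). Results were expressed as % of oral dose and as the sucralose/lactulose ratio.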

[3] = ref [18], cited from earlier work
[4] = 12-24 hour, listed as lactulose
[5] = 12-24 hour, listed as sucralose

| Percent urinary excretion of oral sugar probe ([1]; 0-5 hour urine collection) [%] | % Total (of 24 h urinary excretion) corrected for CrCl ([1]; 0-5 hour) [%] | % Total (of 24 h urinary excretion) ([1]; 0-5 hour) [%] | Percent urinary excretion of oral sugar probe corrected for CrCl ([1]; 0-5 hour) | Percent urinary excretion of oral sugar probe ([1]; 0-24 hour urine collection) [%] | % Total (of 24 h urinary excretion) corrected for CrCl ([1]; 0-24 hour) [%] | % Total (of 24 h urinary excretion) ([1]; 0-24 hour) [%] | Percent urinary excretion of oral sugar probe corrected for CrCl ([1]; 0-24 hour) | Percent urinary excretion of oral sugar probe ([1]; 5-12 hour urine collection) [%] | % Total (of 24 h urinary excretion) corrected for CrCl ([1]; 5-12 hour) [%] | % Total (of 24 h urinary excretion) ([1]; 5-12 hour) [%] | Percent urinary excretion of oral sugar probe corrected for CrCl ([1]; 5-12 hour) | Percent urinary excretion of oral sugar probe ([1]; 12-24 hour urine collection) [%] | % Total (of 24 h urinary excretion) corrected for CrCl ([1]; 12-24 hour) [%] | % Total (of 24 h urinary excretion) ([1]; 12-24 hour) [%] | Percent urinary excretion of oral sugar probe corrected for CrCl ([1]; 12-24 hour) | % Total (cum) corrected for CrCl [1] [%] | % Total (cumulative) [1] [%] | Range of tertile means of 24 h percent excretion of oral dose [1] | Structure (SMILES) | further results |
| --- | --- | --- | --- | --- | --- | --- | --- | --- | --- | --- | --- | --- | --- | --- | --- | --- | --- | --- | --- | --- |
| 0.95 ± 0.6 | 30 | 29.3 | 0.012 ± 0.001 | 3.11 ± 0.2 | 100 | 100 | 0.04 ± 0.002 | 1.1 ± 0.19 | 32.4 | 26.8 | 0.012 ± 0.002 | 1.4 ± 0.1 | 40 | 43.9 | 0.016 ± 0.001 | 60 | 56.1 | 0.5%-1.7% | OC[C@H]1O[C@@H](O[C@@H]2[C@@H](CO)O[C@](O)(CO)[C@H]2O)[C@H](O)[C@@H](O)[C@H]1O [Lactulose, 4-o-β-D-galactopyranosyl-D-fructofuranose] | Lactulose/Mannitol Ratio ([1]; 0-5 hour urine): 0.065 ± 0.05; Lactulose/Mannitol Ratio ([1]; 0-5 hour urine, listed as lactulose): .065; % Total (of 24 h urinary excretion) ([1]; 0-5 hour, listed as lactulose): 29.3%; Lactulose/Mannitol Ratio ([1]; 0-24 hour urine): 0.124 ± 0.010; Lactulose/Mannitol Ratio ([1]; 0-24 hour urine, listed as lactulose): 0.124; Lactulose/Mannitol Ratio ([1]; 5-12 hour urine): 0.25 ± 0.03; Lactulose/Mannitol Ratio ([1]; 5-12 hour urine, listed as lactulose): 0.25; Lactulose/Mannitol Ratio ([1]; 12-24 hour urine): 0.534 ± 0.11; Lactulose/Mannitol Ratio ([1]; 12-24 hour urine, listed as lactulose): 0.534; % Total (of 24 h urinary excretion) corrected for CrCl [1, 4]: 40%; % Total (of 24 h urinary excretion) [1, 4]: 43.9%; Variation of lactulose/mannitol (L/M) ratio over 24 h ([1]; across collection segments, peak in second 12 hours): more than 8 fold |
| 15.6 ± 0.8 | 52.9 | 61.5 | 0.18 ± 0.01 | 28.9 ± 1.3 | 99 | 100 | 0.34 ± 0.029 | 6.03 ± 0.96 | 22.6 | 20 | 0.077 ± 0.01 | 6.4 ± 1.3 | 23.5 | 18.5 | 0.08 ± 0.016 | 75.5 | 81.5 | – | OC[C@@H](O)[C@@H](O)[C@H](O)[C@H](O)CO [Mannitol, D-mannitol] | % Total (of 24 h urinary excretion) corrected for CrCl ([1]; 0-5 hour, listed as mannitol): 52.9%; % Total (of 24 h urinary excretion) ([1]; 0-5 hour, listed as mannitol): 61.5%; % Total (of 24 h urinary excretion) corrected for CrCl ([1]; 12-24 hour, listed as mannitol): 23.5%; % Total (of 24 h urinary excretion) ([1]; 12-24 hour, listed as mannitol): 18.5% |
| 0.5 ± 0.8 | 33.3 | 35.9 | 0.005 ± 0.001 | 1.23 ± 0.14 | 99.5 | 100 | 0.015 ± 0.002 | 0.51 ± 0.13 | 38 | 29.7 | 0.0057 ± 0.001 | 0.3 ± 0.04 | 28.2 | 34.4 | 0.004 ± 0.0006 | 71.3 | 65.6 | 0.4%-2.4% | OC[C@H]1O[C@H](O[C@]2(CCl)O[C@H](CCl)[C@@H](O)[C@@H]2O)[C@H](O)[C@@H](O)[C@H]1Cl [Sucralose, 1,6-dichloro-1,6-dideoxy-β-D-fructofuranosyl-4-chloro-4-deoxy-α-D-glucopyranoside] | Sucralose/Lactulose Ratio ([1]; 0-5 hour urine): 0.53 ± 0.10; Sucralose/Lactulose Ratio ([1]; 0-5 hour urine, listed as sucralose): 0.53; % Total (of 24 h urinary excretion) corrected for CrCl ([1]; 0-5 hour, listed as sucralose): 33.3%; % Total (of 24 h urinary excretion) ([1]; 0-5 hour, listed as sucralose): 35.9%; Sucralose/Lactulose Ratio ([1]; 0-24 hour urine): 0.49 ± 0.08; Sucralose/Lactulose Ratio ([1]; 0-24 hour urine, listed as sucralose): 0.49; Sucralose/Lactulose Ratio ([1]; 5-12 hour urine): 0.54 ± 0.13; Sucralose/Lactulose Ratio ([1]; 5-12 hour urine, listed as sucralose): 0.54; Sucralose/Lactulose Ratio ([1]; 12-24 hour urine): 0.36 ± 0.06; Sucralose/Lactulose Ratio ([1]; 12-24 hour urine, listed as sucralose): 0.36; % Total (of 24 h urinary excretion) corrected for CrCl [1, 5]: 28.2%; % Total (of 24 h urinary excretion) [1, 5]: 34.4%; mean urinary excretion sucralose/lactulose ratio ([2]; Parkinson's disease patients (N=9), p ≤ 0.001 vs controls): 0.48 ± 0.1; mean urinary excretion sucralose/lactulose ratio ([2]; healthy controls (N=10)): 0.21± 0.1; 24 h mean urinary excretion sucralose value ([3]; Parkinson's disease patients (N=9), p ≤ 0.015 vs controls): 1.12 ± 0.1; 24 h mean urinary excretion sucralose value ([3]; healthy controls (N=10), BMI/age-matched): 0.58 ± 0.1 |
| 0.5 ± 0.15 | 26.9 | 29.6 | 0.006 ± 0.0007 | 1.82 ± 0.17 | 94.6 | 100 | 0.0223 ± 0.002 | – | 26.9 | 27.4 | 0.006 ± 0.001 | 0.8 ± 0.7 | 40.8 | 43 | 0.009 ± 0.0009 | 53.8 | 57 | 0.3%-0.6% | OC[C@H]1O[C@@](CO)(O[C@H]2O[C@H](CO)[C@@H](O)[C@H](O)[C@H]2O)[C@@H](O)[C@@H]1O [Sucrose, α-D-glucopyranosyl-β-D-fructofuranoside] | – |
